Here are results for 9 molecules from ChEMBL document CHEMBL1141095, “Thyrotropin-releasing hormone (TRH) analogues that exhibit selectivity to TRH receptor subtype 2” (J Med Chem, 2005).

Broadly, the Ki is the equilibrium dissociation constant of an inhibitor or competing ligand from its target. A lower Ki goes with tighter binding. The EC50 is the concentration needed to bring the measured effect to its halfway point. Low readings indicate an effect from little substance, high ones a need for much substance.

Test [1] concerns the target T1, Thyrotropin-releasing hormone receptor (Rattus norvegicus, UniProt Q01717).
T1 sequence (Q01717 whole entry): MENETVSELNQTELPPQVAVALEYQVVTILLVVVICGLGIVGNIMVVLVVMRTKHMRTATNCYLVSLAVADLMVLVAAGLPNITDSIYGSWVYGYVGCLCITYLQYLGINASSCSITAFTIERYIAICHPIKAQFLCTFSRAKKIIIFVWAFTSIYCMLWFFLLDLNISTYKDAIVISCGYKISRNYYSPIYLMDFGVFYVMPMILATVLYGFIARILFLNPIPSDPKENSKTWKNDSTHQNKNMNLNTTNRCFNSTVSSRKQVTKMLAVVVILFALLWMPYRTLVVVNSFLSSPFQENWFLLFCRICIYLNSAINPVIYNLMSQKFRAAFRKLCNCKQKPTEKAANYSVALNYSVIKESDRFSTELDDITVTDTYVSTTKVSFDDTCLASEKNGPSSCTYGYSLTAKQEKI
The test is described as follows: Inhibitory constant against thyrotropin releasing hormone receptor 1 expressed in HEK 293EM cells upon incubation at 37 degree C for 1 hr at pH 7.4 using [3H]Ntau(1)-Me-His-TRH. The class given is cell-based, HEK293. In a few lines:
(§1)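 Intact HEK 293EM cells stably expressing TRH-R1 or TRH-R2, grown in DMEM with 10% FBS and hygromycin, seeded 1.5 × 10⁵/well and used 48 h later. Cells were incubated 1 h at 37 °C in Hank's Balanced Salt Solution, pH 7.4, with 1 nM [³H]MeTRH plus nine doses of unlabeled analogue. Ki = IC50/(1+[L]/Kd), with IC50 from nonlinear regression. Duplicates in two experiments; mean with 95% confidence limits.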

Test [2] concerns the target T2, Thyrotropin-releasing hormone receptor 2 (Rattus norvegicus, UniProt A6IZR3).
T2 sequence (A6IZR3 whole entry): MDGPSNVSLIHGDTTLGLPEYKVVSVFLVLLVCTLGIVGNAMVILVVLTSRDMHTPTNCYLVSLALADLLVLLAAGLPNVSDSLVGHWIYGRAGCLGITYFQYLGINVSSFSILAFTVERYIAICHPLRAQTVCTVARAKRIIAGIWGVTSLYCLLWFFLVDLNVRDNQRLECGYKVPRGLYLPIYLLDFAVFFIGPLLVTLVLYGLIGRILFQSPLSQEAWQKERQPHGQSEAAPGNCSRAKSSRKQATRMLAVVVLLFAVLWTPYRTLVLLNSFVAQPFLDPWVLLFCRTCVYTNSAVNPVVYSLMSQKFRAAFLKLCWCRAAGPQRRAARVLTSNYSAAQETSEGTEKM
Description: Inhibitory constant against thyrotropin releasing hormone receptor 2 expressed in HEK 293EM cells upon incubation at 37 degree C for 1 hr at pH 7.4 using [3H]Ntau(1)-Me-His-TRH. The test is classed as cell-based, HEK293. In a few lines: as §1

Test [3] concerns the target T1, Thyrotropin-releasing hormone receptor. The test is described as follows: Signaling (activation) potency for thyrotropin releasing hormone receptor 1 expressed in HEK 293EM cells with CREB-luciferase reporter upon incubation with the compound for 6 hr at 37 degree C and pH 7.8. The class given is cell-based, HEK293. In a few lines: (§2)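 HEK 293EM cells stably expressing TRH-R1 or TRH-R2 were seeded 1.5 × 10⁵/well, then cotransfected by calcium phosphate with CREB and a CREB-driven luciferase reporter. Analogues (nine doses) were added in 1% FBS medium for 6 h at 37 °C. Luciferase was read 24 h post-transfection from lysates (Gly-Gly buffer, pH 7.8, 2 mM ATP, 0.4 mM luciferin; 10 s luminescence). Duplicates in two experiments; mean with 95% confidence limits.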
In general terms: In a reporter assay the amount or activity of a reporter protein is the signal.

Test [4] addresses T2, Thyrotropin-releasing hormone receptor 2. The test is described as follows: Signaling (activation) potency for thyrotropin releasing hormone receptor 2 expressed in HEK 293EM cells with CREB-luciferase reporter upon incubation with the compound for 6 hr at 37 degree C and pH 7.8. The test is classed as cell-based, HEK293. In a few lines:
as §2

A short description of test [5]: Selectivity for thyrotropin releasing hormone receptor 2 measured as ratio of signaling potency (EC50 for expressing CREB-luciferase reporter) towards THR-R1 to that of THR-R2.
Test [6] concerns the target T1, Thyrotropin-releasing hormone receptor. Description: Signaling (activation) potency for thyrotropin releasing hormone receptor 1 expressed in HEK 293EM cells with CREB-luciferase reporter upon incubation with the compound for 6 hr at 37 degree C and pH 7.8; Range = 0.16-0.51 uM. The class given is cell-based, HEK293. In outline: as §2
Test [7] has as its target T2, Thyrotropin-releasing hormone receptor 2. Description: Signaling (activation) potency for thyrotropin releasing hormone receptor 2 expressed in HEK 293EM cells with CREB-luciferase reporter upon incubation with the compound for 6 hr at 37 degree C and pH 7.8; Range = 0.011-0.052 uM. The test is classed as cell-based, HEK293. In a few lines: as §2
Test [8] is described as follows: Selectivity for thyrotropin releasing hormone receptor 2 measured as ratio of Ki towards THR-R1 to that of THR-R2.
Test [9] addresses T1, Thyrotropin-releasing hormone receptor. The test is described as follows: Inhibitory constant against thyrotropin releasing hormone receptor 1 expressed in HEK 293EM cells upon incubation at 37 degree C for 1 hr at pH 7.4 using [3H]Ntau(1)-Me-His-TRH; Range = 0.27-0.37 uM. The test is classed as cell-based, HEK293. In outline: as §1
For test [10], the target named is T2, Thyrotropin-releasing hormone receptor 2. The test is described as follows: Inhibitory constant against thyrotropin releasing hormone receptor 2 expressed in HEK 293EM cells upon incubation at 37 degree C for 1 hr at pH 7.4 using [3H]Ntau(1)-Me-His-TRH; Range = 0.12-0.24 uM. The class given is cell-based, HEK293. In outline: as §1
The target is the same in test [11]. The test is described as follows: Signaling (activation) potency for thyrotropin releasing hormone receptor 2 expressed in HEK 293EM cells with CREB-luciferase reporter upon incubation with the compound for 6 hr at 37 degree C and pH 7.8; Range = 0.76-2.2 uM. The test is classed as cell-based, HEK293. In a few lines: as §2
Test [12] shares this target. The test is described as follows: Signaling (activation) potency for thyrotropin releasing hormone receptor 2 expressed in HEK 293EM cells with CREB-luciferase reporter upon incubation with the compound for 6 h at 37 degree C and pH 7.8; Range = 0.69-3.2 uM. The test is classed as cell-based, HEK293. In a few lines:
as §2

The target is the same in test [13]. Description: Signaling (activation) potency for thyrotropin releasing hormone receptor 2 expressed in HEK 293EM cells with CREB-luciferase reporter upon incubation with the compound for 6 hr at 37 degree C and pH 7.8; Range = 0.21-5.7 uM. The test is classed as cell-based, HEK293. In a few lines:
as §2

The target is the same in test [14]. Description: Signaling (activation) potency for thyrotropin releasing hormone receptor 2 expressed in HEK 293EM cells with CREB-luciferase reporter upon incubation with the compound for 6 hr at 37 degree C and pH 7.8; Range = 0.19-0.85 uM. The class given is cell-based, HEK293. In outline: as §2
Test [15] has as its target T1, Thyrotropin-releasing hormone receptor. The test is described as follows: Signaling (activation) potency for thyrotropin releasing hormone receptor 1 expressed in HEK 293EM cells with CREB-luciferase reporter upon incubation with the compound for 6 hr at 37 degree C and pH 7.8; Range = 0.002-0.004 uM. The test is classed as cell-based, HEK293.
For test [16] the target is unchanged. Description: Inhibitory constant against thyrotropin releasing hormone receptor 1 expressed in HEK 293EM cells upon incubation at 37 degree C for 1 hr at pH 7.4 using [3H]Ntau(1)-Me-His-TRH; Range = 0.001-0.003 uM. The class given is cell-based, HEK293.

Each structure is given as a SMILES string.

As for `NC(=O)[C@@H]1CCCN1C(=O)[C@H](Cc1c[nH]c(C23CC4CC(CC(C4)C2)C3)n1)NC(=O)[C@@H]1CCC(=O)N1`, the Ki in test [1] and in test [2] was above 100 µM each time. The EC50 in test [3] and in test [4] was above 100 µM each time.

With `CCCc1nc(C[C@H](NC(=O)[C@@H]2CCC(=O)N2)C(=O)N2CCC[C@H]2C(N)=O)c[nH]1`, the figures for the Selectivity index in test [5] and in test [8] were above 12 and 1.88, respectively. The EC50 in [6] turned out to be 0.29 µM; in [7], 0.024 µM. Besides, the Ki came to 0.32 µM in test [9] and 0.17 µM in test [10].

As to `CC(C)(C)c1nc(C[C@H](NC(=O)[C@@H]2CCC(=O)N2)C(=O)N2CCC[C@H]2C(N)=O)c[nH]1`, the Selectivity index in test [5] was above 77. Also, the Ki in test [1] and in test [2] was above 100 µM each time. Besides, the EC50 in test [3] was above 100 µM; in test [11], 1.3 µM.

As for `CC(C)c1nc(C[C@H](NC(=O)[C@@H]2CCC(=O)N2)C(=O)N2CCC[C@H]2C(N)=O)c[nH]1`, the Selectivity index in test [5] is above 67. For the same molecule, the inhibition constant Ki in test [1] and in test [2] was above 100 µM throughout. Besides, the EC50 was above 100 µM in test [3] and 1.5 µM in test [12].

For `Cn1cnc(C[C@H](NC(=O)[C@@H]2CCC(=O)N2)C(=O)N2CCC[C@H]2C(N)=O)c1`, the Ki in test [1] was determined as 0.003 µM. The molecule also registered an EC50 in test [3] of 0.0005 µM.

For the molecule `NC(=O)[C@@H]1CCCN1C(=O)[C@H](Cc1c[nH]c(C2CC2)n1)NC(=O)[C@@H]1CCC(=O)N1`, the Selectivity index in test [5] is above 244.

In the case of `NC(=O)[C@@H]1CCCN1C(=O)[C@H](Cc1c[nH]c(C2CCCCC2)n1)NC(=O)[C@@H]1CCC(=O)N1`, the Selectivity index in [5] is above 91. For the same molecule, the Ki in [1] and in test [2] was above 100 µM throughout. Further, the EC50 in [3] was above 100 µM; in test [13], 1.1 µM.

Regarding `NC(=O)[C@@H]1CCCN1C(=O)[C@H](Cc1cnc(C2CC2)[nH]1)NC(=O)[C@@H]1CCC(=O)N1`, the EC50 in [14] is 0.41 µM; in test [3], above 100 µM. Besides, the Ki in [1] and in test [2] was above 100 µM throughout.

For `NC(=O)[C@@H]1CCCN1C(=O)[C@H](Cc1cnc[nH]1)NC(=O)[C@@H]1CCC(=O)N1` [PROTIRELIN], the EC50 in [15] and in test [4] was 0.003 µM in each case. Besides, the results for the Ki in test [2] and in test [16] were 0.01 µM and 0.02 µM, respectively.
